Most compounds without a hit are left out; they make up all but 2.3% or so of the library.
SIAE primary: human SIAE inhibitors, primary screen, biochemical, fluorescence polarization, FP-Rh probe, 1536-well HTS | SIAE FP-Rh probe binding | AID 1053197, 2014 | Sialate O-acetylesterase (Homo sapiens), Q9HAT2 | 0.69% of 370,000 active | inhibition, % at 9.66 µM;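 active = inhibition above a cutoff: mean of compounds within the control limits plus 3 SD of those, cut at about 17% in these data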;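 note: 0% = plate median of compound wells and 100% = probe without SIAE protein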
Target sequence (Q9HAT2 whole entry, looked up): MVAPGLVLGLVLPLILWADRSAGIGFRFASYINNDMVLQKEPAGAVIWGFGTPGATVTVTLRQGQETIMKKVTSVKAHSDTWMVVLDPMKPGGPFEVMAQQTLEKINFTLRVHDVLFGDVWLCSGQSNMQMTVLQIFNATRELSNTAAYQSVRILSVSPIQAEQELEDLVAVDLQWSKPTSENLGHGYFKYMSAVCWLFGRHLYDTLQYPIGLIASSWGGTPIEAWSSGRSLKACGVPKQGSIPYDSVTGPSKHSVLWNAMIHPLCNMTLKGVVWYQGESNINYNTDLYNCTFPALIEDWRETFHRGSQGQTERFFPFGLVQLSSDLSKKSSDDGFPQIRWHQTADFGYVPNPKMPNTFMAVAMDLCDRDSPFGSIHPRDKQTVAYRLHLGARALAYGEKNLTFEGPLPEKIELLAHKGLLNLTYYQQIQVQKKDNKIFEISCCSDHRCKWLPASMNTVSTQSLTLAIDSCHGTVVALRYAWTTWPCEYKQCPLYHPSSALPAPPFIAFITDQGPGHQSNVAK
TCR-CD3 inh: inhibitors of human TCR-CD3 interaction, primary screen, biochemical, fluorescence, TAMRA-labeled TCR probe; T-cell receptor (TCR); inhibition, % at 9.4 µM; 0.37% of 360,000 active; AID 651800, 2012; in the data active = inhibition above about 19%;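 note: recombinant mutant TCR 2C K166C tagged with TAMRA read by polarization; 0% = receptor in buffer alone and 100% = receptor with positive control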
mABHD4 FP: ABHD4 inhibitors, primary screen, biochemical, fluorescence polarization, mouse; (Lyso)-N-acylphosphatidylethanolamine lipase (Mus musculus), Q8VD66; purified mABHD4, FP-Rh probe fluorescence polarization; inhibition, % at 8.92 µM; 0.54% of 370,000 active;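 active = inhibition exceeding the mean over every tested compound plus 3 SD, cut at about 30% in these data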;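 note: 0% = plate median of compound wells and 100% = S159A mutant with DMSO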
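System: mouse ABHD4 enzyme, wild type / Medium: HEPES pH 7.0, NaCl, Pluronic buffer / Reagent: FP-Rh activity-based fluorescent probe / Control set: S159A mutant high control, sample median low control / Detection: fluorescence polarization with parallel and perpendicular emission, 525/598 nm / Schedule: 45 min + 60 min at 25 °C / Compound dosing: 8.92 µM, single dose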
HTRA1 inh: HTRA1 serine protease inhibitors, primary screen, biochemical, fluorescence polarization, HTS. recombinant HTRA1, FP-rhodamine activity-based probe. inhibition, % at 5.96 µM. 0.5% of 340,000 active. AID 504803, 2011; in the data active = inhibition above about 36%;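 note: 0% = enzyme with DMSO and 100% = wells lacking enzyme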
pPAFAH inh: pPAFAH enzyme inhibitors, primary screen, biochemical, fluorescence polarization, human; 1.5% of 330,000 active; recombinant pPAFAH, FP-rhodamine probe fluorescence polarization; inhibition, % at 3.39 µM; Platelet-activating factor acetylhydrolase (Homo sapiens), Q13093;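 active = inhibition above the mean inhibition across the screen plus 3 SD, cut at about 25% in these data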;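 note: inhibitors block binding of the rhodamine activity-based probe so polarization drops; 0% = enzyme with DMSO and 100% = wells lacking pPAFAH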
mABHD4 conf: ABHD4 inhibitors, retest, confirmation, biochemical, fluorescence polarization, mouse; inhibition, % at 8.92 µM; 55% of 1,800 active; AID 720658, 2013; shares compounds with mABHD4 FP; purified mABHD4, FP-Rh probe fluorescence polarization;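 active = mean inhibition across replicates above the hit cutoff set in the primary screen, cut at about 30% in these data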;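 note: 0% = wild-type ABHD4 with DMSO and 100% = catalytically dead S159A mutant with DMSO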
The depositor's hits bear a star; . = no result given; + = active, no number.

SMILES | SIAE primary | TCR-CD3 inh | mABHD4 FP | HTRA1 inh | pPAFAH inh | mABHD4 conf
O=C(N/N=C/C=C/c1ccco1)c1ccncc1 | 14 | 11 | 7 | 10 | 9 | .
O=C(O)CCCCCNC(=O)c1ccc(C(=O)NCCCCCC(=O)O)cc1 | -3 | -3 | 63* | 9 | -5 | 3
COc1ccccc1C1Nc2cccc3cccc(c23)N1 | 4 | 8 | 55* | 32 | 22 | 53*
CC(C)Oc1cccc(C(=O)C2CCCN(Cc3cnn(C(C)C)c3)C2)c1 (stereo not drawn) | -5 | 4 | 1 | -8 | 2 | .
COc1ccccc1N1CCN(CCCCOc2ccc(C)cc2C)CC1 | -3 | -5 | 31* | 3 | 8 | 17
CCOC(=O)N1CCC(=NNc2nc3ccccc3s2)CC1 | 4 | -1 | 38* | 3 | 3 | -3
O=C1C=C(N2CCCCC2)c2ccccc2C1=O | 9 | 1 | 17 | . | 11 | .
COc1ccccc1N1C(=O)C(Cl)=C(Nc2ccccc2O)C1=O | -4 | -4 | 31* | 9 | . | 16
CC(C)CCNC(=O)c1ccc2c(SCC(=O)O)c3c(nc2c1)CCC3 | -1 | -10 | 46* | -10 | 4 | 9
N#CC(C#N)=c1ccc2c(c1)N1C3=C(CCCC3)CC3CCCCC31N=2 (stereo not drawn) | 7 | -8 | 7 | 19 | 2 | .
COc1ccc(S(=O)(=O)N2CCCc3nc(C)c(C)cc32)cc1 | 5 | -1 | 2 | . | . | .
C[C@@H]1C=CCCO[C@]12C(=O)N(CC1CC1)c1cccc(Br)c12 | 9 | 4 | 40* | . | . | 40*
CCOc1ccc(CCNC(=O)CS(=O)Cc2nc(-c3ccc(C)cc3)oc2C)cc1OCC (stereo not drawn) | -5 | -7 | -8 | -6 | 2 | .
CC(=O)c1ccc([C@H](O)[C@@H](C(=O)N(C)c2ccccc2)C2CC2)cc1 | 9 | . | -1 | . | . | .
CC(=O)N1CCc2cc(S(=O)(=O)NCCC(=O)N(C)C3CCCCC3)ccc21 | 5 | . | -3 | . | . | .
C=CCOC(=O)Nc1nc(CCNC(=O)OC(C)(C)C)c(C(=O)O)s1 | 1 | -4 | 4 | . | . | .
Oc1ccccc1-c1csc(-c2ccccc2)n1 | -3 | -6 | -14 | -24 | -1 | .
COc1cc(NS(=O)(=O)c2ccc(Nc3nc(-c4ccccn4)cs3)cc2)nc(OC)n1 | -1 | -12 | 35* | 12 | 11 | 31*
COc1ccc(N2CCN(C(=O)c3cccc(S(=O)(=O)N4CCCc5ccccc54)c3)CC2)cc1 | 7 | -4 | 4 | 0 | 5 | .
COc1cccc(CNC(=O)[C@@H]2CCCN2C(=O)[C@H]2CCCCN2C(=O)c2cccc(Cl)c2)c1 | 10 | -13 | 12 | . | . | .
N#CC1=C(N)C(C#N)(C#N)[C@H](c2ccoc2)[C@H]2CN(Cc3ccccc3)CC=C12 | 8 | 9 | 31* | 33 | 19 | 5
COc1nc(OC)nc(N2CCC(C(=O)N(C)Cc3ccccc3F)CC2)n1 | 1 | . | 2 | . | . | .
Cc1ccc(Nc2nc(NCc3ccco3)c3ccccc3n2)cc1 | 12 | 4 | 36* | -37 | 18 | 41*
CSc1ccc(CNc2ccc(Cl)cc2)cc1 | -2 | 1 | + | -3 | 5 | -6
COC(=O)[C@]12C[C@H](CC(=O)N3CCCCC3)C(=O)N(Cc3cccc4ccccc34)C1=C[C@H](COCc1ccccc1)O[C@@H]2C | 2 | . | 2 | . | . | .
CCOC(=O)c1c(N)sc(N)c1C(=O)OCC | 7 | -5 | -1 | 6 | 6 | .
CCOc1cc(C(=O)NCC(C)(C)CNC(=O)c2cc(OCC)c(OCC)c(OCC)c2)cc(OCC)c1OCC | -5 | -4 | 36* | . | 0 | 34*
CCOc1cc(Br)cc(C(c2c(C(=O)O)[nH]c3ccccc23)c2c(C(=O)O)[nH]c3ccccc23)c1O | 9 | 4 | 61* | 18 | 18 | 68*

Screening data (PubChem BioAssay)
